Converted amounts (≈) assume the structure as drawn. The source made the active and inactive calls. No cut-off for these calls is given here.
Tests used:
Streptococcus pyogenes = experiment: Antibacterial activity against penicillin-susceptible Streptococcus pyogenes after 24 hrs by broth microdilution method; format: functional
Summary of the method: (§1)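 MIC by broth microdilution following the NCCLS standard method. Test strains were penicillin-susceptible: B. subtilis ATCC9372, S. aureus ATCC25923, S. pneumoniae ATCC49619 and Streptococcus pyogenes PS.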

Streptococcus pneumoniae = experiment: Antibacterial activity against penicillin-susceptible Streptococcus pneumoniae ATCC 49619 after 24 hrs by broth microdilution method; format: functional; conditions: ATCC 49619, 24 h; summary of the method: as §1
Staphylococcus aureus [1] = experiment: Antibacterial activity against penicillin-resistant Staphylococcus aureus clinical isolate after 24 hrs by broth microdilution method; format: functional
Summary of the method: (§2)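 MIC by standard broth microdilution following NCCLS recommendations. S. aureus ATCC29213 is a […] strain. The S. aureus PR strain is a penicillin-resistant clinical isolate that has not been characterized. The MIC was taken as the in vitro antibacterial activity value.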

Staphylococcus aureus [2] = experiment: Antibacterial activity against penicillin-susceptible Staphylococcus aureus ATCC 25923 after 24 hrs by broth microdilution method; format: functional; conditions: ATCC 25923, 24 h; summary of the method: as §1
Staphylococcus aureus [3] = experiment: Antibacterial activity against […] Staphylococcus aureus ATCC 29213 after 24 hrs by broth microdilution method; format: functional; conditions: ATCC 29213, 24 h; summary of the method: as §2
Bacillus subtilis [4] = experiment: Antibacterial activity against penicillin-susceptible Bacillus subtilis ATCC 9372 after 24 hrs by broth microdilution method; format: functional; conditions: ATCC 9372, 24 h; summary of the method: as §1
Staphylococcus aureus [5] = experiment: Inhibition of cell division in penicillin-susceptible Staphylococcus aureus ATCC 25923 assessed as lowest concentration required to ballooning after 5 hrs by phase-contrast light microscopy analysis; format: functional
Summary of the method: (§3)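 Cell morphology of B. subtilis ATCC9372 or S. aureus ATCC25923 was examined by phase-contrast light microscopy. The value recorded is the lowest compound concentration at which B. subtilis filamentation or S. aureus ballooning appeared. This is taken as on-target cell division inhibition.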

Bacillus subtilis [6] = experiment: Inhibition of cell division in penicillin-susceptible Bacillus subtilis ATCC 9372 assessed as lowest concentration required to filamentation after 5 hrs by phase-contrast light microscopy analysis; format: functional; summary of the method: as §3
Bacillus subtilis [7] = experiment: Inhibition of cell division in penicillin-susceptible Bacillus subtilis ATCC 9372 at 2048 to 4096 ug/ml after 5 hrs by phase-contrast light microscopy analysis; format: functional, organism-based
Bacillus subtilis [8] = experiment: Ratio of compound MIC to 3-MBA MIC for penicillin-susceptible Bacillus subtilis ATCC 9372; format: functional
Bacillus subtilis [9] = experiment: Ratio of compound to 3-MBA for inhibition of cell division in penicillin-susceptible Bacillus subtilis ATCC 9372; format: functional
Staphylococcus aureus [10] = experiment: Inhibition of cell division in penicillin-susceptible Staphylococcus aureus ATCC 25923 at 2048 to 4096 ug/ml after 5 hrs by phase-contrast light microscopy analysis; format: functional, organism-based

| SMILES | MIC (Streptococcus pyogenes) [µg/mL] | MIC (Streptococcus pneumoniae) [µg/mL] | MIC (Staphylococcus aureus [1]) [µg/mL] | MIC (Staphylococcus aureus [2]) [µg/mL] | MIC (Staphylococcus aureus [3]) [µg/mL] | MIC (Bacillus subtilis [4]) [µg/mL] | INH (Staphylococcus aureus [5]) [µg/mL] | INH (Bacillus subtilis [6]) [µg/mL] | inhibition (Bacillus subtilis [7]) | Ratio (Bacillus subtilis [8]) | Ratio (Bacillus subtilis [9]) | inhibition (Staphylococcus aureus [10]) |
| --- | --- | --- | --- | --- | --- | --- | --- | --- | --- | --- | --- | --- |
| CCOCCCCCOc1cccc(C(N)=O)c1 | > 128 | > 128 | 64 (≈ 255 µM) | 64 (≈ 255 µM) | 64 (≈ 255 µM) | 64 (≈ 255 µM) | 128 | 64 |  |  |  |  |
| NC(=O)c1cccc(OCCCCCBr)c1 | > 128 | > 128 | 32 (≈ 112 µM) | 32 (≈ 112 µM) | 16 (≈ 55.9 µM) | 64 (≈ 224 µM) | 64 | 32 |  |  |  |  |
| NC(=O)c1cccc(OCCCCn2cncn2)c1 | > 128 | > 128 | > 128 | 1020 (≈ 3930 µM) | > 128 | 1020 (≈ 3930 µM) | 1024 |  | inactive |  |  |  |
| NC(=O)c1cccc(OCCCCCCBr)c1 | > 128 | > 128 | 64 (≈ 213 µM) | 64 (≈ 213 µM) | 64 (≈ 213 µM) | 32 (≈ 107 µM) | 64 | 16 |  |  |  |  |
| NC(=O)c1cccc(OCCCSc2nc3ccccc3s2)c1 | > 128 | > 128 | > 128 | 512 (≈ 1490 µM) | > 128 | 512 (≈ 1490 µM) | 256 | 512 |  |  |  |  |
| NC(=O)c1cccc(OCCCCOc2ccccc2)c1 | > 128 | 128 (≈ 449 µM) | > 128 | 1020 (≈ 3590 µM) | > 128 | 64 (≈ 224 µM) | 512 | 32 |  |  |  |  |
| CCCOCCCCCOc1cccc(C(N)=O)c1 | > 128 | > 128 | 32 (≈ 121 µM) | 16 (≈ 60.3 µM) | 32 (≈ 121 µM) | 32 (≈ 121 µM) | 32 | 8 |  |  |  |  |
| NC(=O)c1cccc(OCCCCCCCl)c1 | > 128 | > 128 | 32 (≈ 125 µM) | 32 (≈ 125 µM) | 64 (≈ 250 µM) | 16 (≈ 62.6 µM) | 32 | 4 |  | 256 | 128 |  |
| NC(=O)c1cccc(OCCCBr)c1 | > 128 | > 128 | 128 (≈ 496 µM) | 64 (≈ 248 µM) | 64 (≈ 248 µM) | 128 (≈ 496 µM) | 32 | 128 |  |  |  |  |
| NC(=O)c1cccc(OCCBr)c1 | > 128 | > 128 | 128 (≈ 524 µM) | 64 (≈ 262 µM) | 128 (≈ 524 µM) | 128 (≈ 524 µM) | 16 | 64 |  |  |  |  |
| COc1ccc(OCCCCOc2cccc(C(N)=O)c2)cc1 | > 128 | > 128 | > 128 | 4100 (≈ 13000 µM) | > 128 | 1020 (≈ 3250 µM) |  | 32 |  |  |  | inactive |
| COc1ccc(OCCCOc2cccc(C(N)=O)c2)cc1 | > 128 | > 128 | > 128 | 1020 (≈ 3400 µM) | > 128 | 1020 (≈ 3400 µM) | 512 | 1024 |  |  |  |  |
| NC(=O)c1cccc(OCCCCOc2ccc(Cl)cc2)c1 | > 128 | > 128 | > 128 | 1020 (≈ 3200 µM) | > 128 | 0.5 (≈ 1.56 µM) | 256 | 0.25 |  |  |  |  |
| NC(=O)c1cccc(OCCCCCCl)c1 | > 128 | > 128 | 32 (≈ 132 µM) | 32 (≈ 132 µM) | 32 (≈ 132 µM) | 64 (≈ 265 µM) | 32 | 32 |  |  |  |  |
| NC(=O)c1cccc(OCCCSc2nc3ccccc3[nH]2)c1 | > 128 | > 128 | > 128 | 1020 (≈ 3130 µM) | > 128 | 16 (≈ 48.9 µM) | 512 | 4 |  |  |  |  |
